From PMC6774347 (European Journal of Organic Chemistry, 2019)

What was measured:
CEM leukemia cell line = experiment: Differential nuclear staining; assay type: cell-based, human; settings: 48 h; for CEM cell death (in words): at the prepared / highest soluble concentrations; for Concentration inducing significant death in CEM cells: tested 100 µM to 0.5 µM
How it was run: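 Live-cell imaging differential nuclear staining with Hoechst 33342 (all nuclei) and propidium iodide (dead cells). DMSO stocks at highest soluble concentration were serially diluted and added to cells in complete medium (final 1 % v/v DMSO), 100 µM down to 0.5 µM. Read at 48 h in quadruplicate. Controls were untreated, 1 % DMSO and 1.62 mM H2O2. CC50 (50 % membrane-integrity loss versus untreated) was linearly interpolated between the two concentrations nearest 50 %.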

[1] = Compound solubility in DMSO stock and in the biological assays; assay type: physicochemical; settings: for Compound crystallization in treated cells: CEM cells in complete media, 1 % v/v DMSO; for Solubility (in words): stock solutions at highest soluble concentration in DMSO
TK+ VZV = experiment: Antiviral assay, plaque formation in HEL cells; assay type: cell-based, varicella-zoster virus (VZV); settings: Human alphaherpesvirus 3, HEL
[2] = test system: MDA-MB-231 (MB-231) triple-negative breast cancer cell line; experiment: Differential nuclear staining; assay type: cell-based; settings: Homo sapiens, MDA-MB-231, 72 h
How it was run: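 MDA-MB-231 cells were stained with Hoechst 33342 and propidium iodide and imaged live. Serial dilutions from 100 µM (to 0.5 µM) in DMSO were added directly to cell-containing wells (final 1 % v/v DMSO). Read at 72 h in quadruplicate. Controls were untreated, 1 % DMSO and 1.62 mM H2O2. CC50 was linearly interpolated between the two concentrations flanking 50 % death relative to untreated cells.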

TK– VZV = experiment: Antiviral assay, plaque formation in HEL cells; assay type: cell-based, varicella-zoster virus (VZV); settings: Human alphaherpesvirus 3, HEL
CEM cells = experiment: Annexin V-FITC / propidium iodide apoptosis assay; assay type: cell-based, human; settings: 24 h, annexin-FITC and PI staining

COc1cc(-c2cn(-c3cc(=O)oc4ccccc34)nn2)cc(OC)c1OC [Compound 13, 4‐(4‐(3,4,5‐Trimethoxyphenyl)‐1H‐1,2,3‐triazol‐1‐yl)‐2H‐chromen‐2‐one]
CEM cell death (in words) (CEM leukemia cell line): did not induce quantifiable CEM cell death | Compound crystallization in treated cells [1]: significant compound crystallization

COc1cc(-c2cn(-c3cc(=O)oc4ccc(C)cc34)nn2)cc(OC)c1OC [Compound 14, 6‐Methyl‐4‐(4‐(3,4,5‐trimethoxyphenyl)‐1H‐1,2,3‐triazol‐1‐yl)‐2H‐chromen‐2‐one]
CEM cell death (in words) (CEM leukemia cell line): did not induce significant CEM cell death

COc1cc(-c2cn(-c3cc(=O)oc4ccc(Cl)cc34)nn2)cc(OC)c1OC [Compound 15, 6‐Chloro‐4‐(4‐(3,4,5‐trimethoxyphenyl)‐1H‐1,2,3‐triazol‐1‐yl)‐2H‐chromen‐2‐one]
CEM cell death (in words) (CEM leukemia cell line): demonstrated cytotoxicity at its highest soluble concentration | Solubility (in words) [1]: one of the least soluble compounds in the series

COc1cc(-c2cn(-c3cc(=O)oc4ccc(Br)cc34)nn2)cc(OC)c1OC [Compound 16, 6‐Bromo‐4‐(4‐(3,4,5‐trimethoxyphenyl)‐1H‐1,2,3‐triazol‐1‐yl)‐2H‐chromen‐2‐one]
CEM cell death (in words) (CEM leukemia cell line): did not induce significant CEM cell death | Solubility (in words) [1]: relatively soluble

COc1cc(-c2cn(-c3cc(=O)oc4c(Cl)cc(Cl)cc34)nn2)cc(OC)c1OC [Compound 17, 6,8‐Dichloro‐4‐(4‐(3,4,5‐trimethoxyphenyl)‐1H‐1,2,3‐triazol‐1‐yl)‐2H‐chromen‐2‐one]
CEM cell death (in words) (CEM leukemia cell line): did not induce significant CEM cell death | EC50 (TK+ VZV): 66.9 µM

COc1cc(-c2cn(-c3cc(=O)oc4cc(C)ccc34)nn2)cc(OC)c1OC [Compound 18, 7‐Methyl‐4‐(4‐(3,4,5‐trimethoxyphenyl)‐1H‐1,2,3‐triazol‐1‐yl)‐2H‐chromen‐2‐one]
CEM cell death (in words) (CEM leukemia cell line): did not induce quantifiable CEM cell death | Compound crystallization in treated cells [1]: significant compound crystallization

COc1ccc2c(-n3cc(-c4cc(OC)c(OC)c(OC)c4)nn3)cc(=O)oc2c1 [Compound 19, 7‐Methoxy‐4‐(4‐(3,4,5‐trimethoxyphenyl)‐1H‐1,2,3‐triazol‐1‐yl)‐2H‐chromen‐2‐one]
CEM cell death (in words) (CEM leukemia cell line): did not induce quantifiable CEM cell death | Compound crystallization in treated cells [1]: significant compound crystallization

COc1cc(-c2cn(-c3ccccc3)nn2)cc(OC)c1OC [Compound 20, 1‐Phenyl‐4‐(3,4,5‐trimethoxyphenyl)‐1H‐1,2,3‐triazole]
CC50 [2]: 55.4 µM | EC50 (TK– VZV): 39.1 µM | Solubility (in words) [1]: the most readily soluble of the compounds | EC50 (TK+ VZV): 39.9 µM | Mode of cell death (apoptosis vs necrosis) (CEM cells): preferentially induces cell death via apoptosis

COc1cc(OC)cc(-c2cn(-c3cc(=O)oc4ccc(Br)cc34)nn2)c1 [Compound 22, 6‐Bromo‐4‐(4‐(3,5‐dimethoxyphenyl)‐1H‐1,2,3‐triazol‐1‐yl)‐2H‐chromen‐2‐one]
Concentration inducing significant death in CEM cells (CEM leukemia cell line): approximately 10 µM | EC50 (TK+ VZV): 58.5 µM

COc1ccc(-c2cn(-c3cc(=O)oc4ccc(Br)cc34)nn2)cc1 [Compound 23, 6‐Bromo‐4‐(4‐(4‐methoxyphenyl)‐1H‐1,2,3‐triazol‐1‐yl)‐2H‐chromen‐2‐one]
Concentration inducing significant death in CEM cells (CEM leukemia cell line): approximately 10 µM

COc1cccc(-c2cn(-c3cc(=O)oc4ccc(Br)cc34)nn2)c1 [Compound 24, 6‐Bromo‐4‐(4‐(3‐methoxyphenyl)‐1H‐1,2,3‐triazol‐1‐yl)‐2H‐chromen‐2‐one]
Concentration inducing significant death in CEM cells (CEM leukemia cell line): approximately 10 µM
